Source: PubChem BioAssay
Records with an inconclusive call do not appear.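 The calls were made as follows, unless noted: active = viability at or below 27.92% in each of two runs, the all-compound median minus 4 SD; inconclusive = no clear call, values can overlap the other calls; inactive = the rest.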

Legend:
[1] = S. cerevisiae growth inhibition in permissive medium (OD615), pilot counter-assay for S. cerevisiae lifespan shortening project, permissive growth control (AID 705;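 active = growth inhibition above 25% in both replicates, a cutoff set 3 SD above the mean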); conditions: OD615, 24 h, at 10 µM, stronger effect = higher value
Outline: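 System – S. cerevisiae with engineered DeaD lifespan system · Buffer or medium – SC raffinose/galactose permissive medium · Schedule – cells pre-grown 4 h, then 24 h compound exposure, 30 °C humidified · Technique – culture turbidity as optical density at 615 nm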

[2] = S. cerevisiae growth inhibition in restrictive medium, OD615, pilot screen, restrictive growth control, yeast lifespan reduction project (AID 706;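 active = growth inhibition above a set limit, 3 SD over mean compound inhibition, in both replicates, cut at about 43% in these data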;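 also: modified DeaD lifespan yeast strain shifted to restrictive glucose medium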); conditions: OD615, 48 h, at 10 µM, stronger effect = higher value
Outline: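 Material: engineered S. cerevisiae DeaD strain / Medium: glucose-based CSMM-D restrictive medium / Compound: single dose of 10 µM compound final, 0.25% DMSO / Timing: 4 h pre-incubation, 48 h exposure at 30 °C / Technique: OD615 absorbance reading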

[3] = doxorubicin toxicity protection in MRP-1 cells – H69AR cells, CellTiter-Glo, duplicate, MRP-1 activator project, pilot screen (AID 807;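 active = viability increase at or above a cutoff of the median across tested compounds plus 3 SD, cut at about 8.5% in these data, passing the limit was not always enough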;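 also: compound pretreatment 18-22 h then 72 h combined with doxorubicin; 0% = doxorubicin alone and 100% = vehicle without doxorubicin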); conditions: H69AR viability with doxorubicin, CellTiter-Glo luminescence; at 10 µM; stronger effect = higher value
[4] = viability of HCT116 without oncogenic beta-catenin – human colon tumor cells, pilot screen (AID 823;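 active = cell viability at or below a set limit in both duplicate runs, the limit being the all-compound median minus 4 SD, cut at about 23% in these data, passing the limit was not always enough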;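 also: 0% = wells killed by 20 µM Hyamine and 100% = untreated DMSO cell wells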); conditions: HCT116 beta-catenin knockout viability, CellTiter-Glo, 60 h; at 10 µM; stronger effect = lower value
[5] = viability of PTEN-null HCT116 cells – cell-based, HCT116 clonal line, CellTiter-Glo, pilot screen (AID 824); conditions: HCT116 PTEN-deleted viability, 60 h, at 10 µM, stronger effect = lower value;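 also: 0% = 20 µM Hyamine control and 100% = vehicle cell control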
[6] = RAM signaling pathway blockade in yeast – S. cerevisiae, Pdr1DBD-CYC8 efflux-inhibited sensitized strain, primary screen (AID 1298;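 active = RAM network inhibition above 8.4% in each of two replicates, 3 SD over the compound average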;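 also: 0% = DMSO untreated cells without growth and 100% = 10 µM 1-NA-PP1 full growth; higher means more yeast growth rescued from 5-FOA killing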); conditions: S. cerevisiae cbk1-as DSE1-URA3 strain, 5-FOA growth OD615, 2 d; at 50 µM; stronger effect = higher value
[7] = RAM pathway blockade in budding yeast – dse1pr::URA3 reporter, 5-FOA selection, pilot screen (AID 869;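 active = inhibition over a set limit, the all-compound mean plus 3 SD, in both replicate runs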;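 also: 0% = DMSO wells with no growth and 100% = 10 µM 1-NA-PP1 with full growth; RAM network block rescues cells from 5-FOA so hits raise OD615 growth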); conditions: S. cerevisiae dse1pr::URA3 5-FOA growth, OD615, 2 d; at 10 µM; stronger effect = higher value; strain carries analog-sensitive mutant Cbk1 kinase

CCOc1ccc(C2Oc3nc(SC)nnc3-c3ccccc3N2C(C)=O)cc1OC (stereo unspecified)
inactive: growth inhibition [1] 6.18% | growth inhibition [2] 4.39% | viability increase [3] -2.28% | viability [4] 109% | viability [5] 99.8% | RAM network inhibition [6] 4.23%

CC1Cn2c(nnc2-c2ccccc2O)S1 (stereo unspecified)
inactive: growth inhibition [1] -13.6% | growth inhibition [2] -21.9% | viability increase [3] -1.33% | viability [4] 115% | viability [5] 98.2% | RAM network inhibition [6] 5.23%

Cc1cc(NC(=O)CSc2nc3c(c(=O)n2CCc2ccccc2)SC(C)C3)no1 (stereo unspecified)
inactive: growth inhibition [1] -12.6% | growth inhibition [2] -12.3% | viability increase [3] -1.68% | viability [4] 89.5% | viability [5] 96.6% | RAM network inhibition [6] 5.21%

CCOc1ccc(N(CC(=O)NC(C)CC)S(=O)(=O)c2c(C)noc2C)cc1 (stereo unspecified)
inactive: growth inhibition [1] -4.58% | growth inhibition [2] -11.1% | viability increase [3] -0.76% | viability [4] 99.3% | viability [5] 93.1% | RAM network inhibition [6] 2.66%

COc1ccccc1-c1nc(-c2ccc(Br)cc2)no1
inactive: growth inhibition [1] 4.16% | growth inhibition [2] -2.73% | viability increase [3] -3.88% | viability [4] 84.2% | viability [5] 94.1% | RAM network inhibition [6] 5.02%

CN(CC(=O)N1CCc2ccccc2C1)S(=O)(=O)c1ccc2c(c1)c(=O)n(C)c(=O)n2C
inactive: growth inhibition [1] -12.3% | growth inhibition [2] -9.22% | viability increase [3] -3.24% | viability [4] 98.4% | viability [5] 90.2% | RAM network inhibition [6] 5.95%

CCOC(=O)CNc1nc(C(C)(C)C)nc2c1nnn2Cc1ccccc1Cl
inactive: growth inhibition [1] 1.73% | growth inhibition [2] -3.68% | viability increase [3] -1.19% | viability [4] 78% | viability [5] 76.2% | RAM network inhibition [6] 9.74%

O=C(c1cccs1)N(C(=O)c1cccs1)c1ccccn1
inactive: growth inhibition [1] -5.4% | growth inhibition [2] -6.32% | viability increase [3] -1.11% | viability [4] 96.8% | viability [5] 102% | RAM network inhibition [6] 4.17%

COc1ccc(C2C(C(C)=O)=C(O)C(=O)N2CCN(C)C)cc1OC (stereo unspecified)
inactive: growth inhibition [1] -17.7% | growth inhibition [2] -12.3% | viability increase [3] 0.21% | viability [4] 92.6% | viability [5] 96.9% | RAM network inhibition [6] 1.99%

CN1C(=O)CSc2ccc(C(=O)O)cc21
inactive: growth inhibition [1] 0.925% | growth inhibition [2] -1.22% | viability increase [3] -0.35% | viability [4] 100% | viability [5] 100% | RAM network inhibition [6] -0.62%

FC(F)(F)c1nc(N2CCN(c3ccccc3)CC2)nc2c1CCCCC2
inactive: growth inhibition [1] -16.6% | growth inhibition [2] -18.3% | viability increase [3] -0.3% | viability [4] 72.5% | viability [5] 73.4% | RAM network inhibition [6] 9.39%

CSc1cccc(NS(=O)(=O)c2ccc3c(c2)oc(=O)n3C)c1
inactive: growth inhibition [1] -0.15% | growth inhibition [2] 7.23% | viability increase [3] -1.75% | viability [4] 85.3% | viability [5] 81% | RAM network inhibition [6] 4.49%

Cn1c(C(C#N)/C(=N\S(=O)(=O)c2cccs2)c2ccccc2)nc2ccccc21 (stereo unspecified)
inactive: growth inhibition [1] -17.5% | growth inhibition [2] -19.6% | viability increase [3] -1.15% | viability [4] 95.5% | viability [5] 94.7% | RAM network inhibition [6] 6.16%

CC(Sc1nc(N2CCOCC2)nc(N2CCOCC2)n1)C(=O)Nc1ccccc1 (stereo unspecified)
inactive: growth inhibition [1] -18.4% | growth inhibition [2] -21.2% | viability increase [3] -1.56% | viability [4] 95.5% | viability [5] 93.2% | RAM network inhibition [6] 5.6%

CCOC(=O)c1c(C)[nH]c(C(=O)COc2ccc3c(c2)OCO3)c1C
inactive: growth inhibition [1] 1.84% | growth inhibition [2] -1.24% | viability increase [3] -2.79% | viability [4] 91.2% | viability [5] 87.5% | RAM network inhibition [6] 5.07%

O=C(Cn1c(=O)oc2cc(S(=O)(=O)N3CCCCCC3)ccc21)NC1CCCCC1
inactive: growth inhibition [1] -4.92% | growth inhibition [2] -8.79% | viability increase [3] -4.28% | viability [4] 101% | viability [5] 93.8% | RAM network inhibition [6] 3.25%

COc1ccccc1S(=O)(=O)Cc1ccc(C(=O)NCc2cccnc2)o1
inactive: growth inhibition [1] 0.915% | growth inhibition [2] -0.525% | viability increase [3] -1.11% | viability [4] 97.8% | viability [5] 94.9% | RAM network inhibition [6] 2.56%

COc1ccc(C)cc1NS(=O)(=O)c1cccc2nonc12
inactive: growth inhibition [1] -8.6% | growth inhibition [2] -10.6% | viability increase [3] -3.24% | viability [4] 95.8% | viability [5] 94.3% | RAM network inhibition [6] 4.42%

C=CCOC(=O)c1sc(NC(=O)c2ccco2)nc1C
inactive: growth inhibition [1] -13.2% | growth inhibition [2] -5.04% | viability increase [3] -1.25% | viability [4] 94% | viability [5] 84.6% | RAM network inhibition [6] 1.63%

COc1ccc(-n2c(SCC(=O)Nc3nccs3)nc3c(c2=O)SCC3)cc1
inactive: growth inhibition [1] -1.01% | growth inhibition [2] -11.5% | viability increase [3] -3.87% | viability [4] 93.2% | viability [5] 84.6% | RAM network inhibition [6] 5.95%

CCOC(=O)N1CCC(N2C(=O)c3ccc(C(=O)Nc4ccc(F)cc4F)cc3C2=O)CC1
inactive: growth inhibition [1] -2.61% | growth inhibition [2] -7.76% | viability increase [3] -6.61% | viability [4] 91.1% | viability [5] 94.4% | RAM network inhibition [6] 4.78%

CCOc1ccc(Cn2nnc(C(=O)Nc3cc(OC)cc(OC)c3)c2N)cc1
inactive: growth inhibition [1] -2.1% | growth inhibition [2] 0.885% | viability increase [3] -5.5% | viability [4] 86% | viability [5] 88% | RAM network inhibition [6] 2.46%

O=C(Nc1c(C(=O)Nc2ccccc2)cnn1-c1ccccc1)c1ccco1
inactive: growth inhibition [1] -3.7% | growth inhibition [2] -2.03% | viability increase [3] -4.51% | viability [4] 94.4% | viability [5] 94.3% | RAM network inhibition [6] 2.51%

Cc1ccccc1-n1c(Cn2c(=O)sc3ccccc32)nnc1SC(C)C
inactive: growth inhibition [1] 5.19% | growth inhibition [2] 6.75% | viability increase [3] -0.49% | viability [4] 84% | viability [5] 78.4% | RAM network inhibition [6] 6.91%

CCOc1ccc(-n2nnc3c(=O)n(CC(=O)c4ccccc4)cnc32)cc1
inactive: growth inhibition [1] -2.31% | growth inhibition [2] 1.56% | viability increase [3] 0.38% | viability [4] 101% | viability [5] 97% | RAM network inhibition [6] 3.09%

CCOc1ccc(N(CC(=O)Nc2cccc(Cl)c2)S(=O)(=O)c2c(C)noc2C)cc1
inactive: growth inhibition [1] -14.8% | growth inhibition [2] -4.69% | viability increase [3] -7.01% | viability [4] 39.2% | viability [5] 45.7% | RAM network inhibition [6] 12.6%

O=C(NCc1ccccc1Cl)C1CCN(C(=O)c2sccc2-n2cccc2)CC1
inactive: growth inhibition [1] -17.6% | growth inhibition [2] -12% | viability increase [3] -2.65% | viability [4] 99.2% | viability [5] 86.8% | RAM network inhibition [6] 8.69%

COc1ccc(C(=O)CSc2nnc(-c3ccccc3)o2)cc1
inactive: growth inhibition [1] 4.92% | growth inhibition [2] 15.3% | viability increase [3] -0.88% | viability [4] 95.6% | viability [5] 88.8% | RAM network inhibition [6] 7.56%

Cc1cc(C)cc(NC(=O)CSc2nnc(Cn3c(=O)sc4ccccc43)n2C)c1
inactive: growth inhibition [1] -6.84% | growth inhibition [2] -21.8% | viability increase [3] -2.93% | viability [4] 98.2% | viability [5] 94.9% | RAM network inhibition [6] 1.37%

COc1ccc(-c2nc(-c3cccc(C(F)(F)F)c3)no2)cc1OC
inactive: growth inhibition [1] -2.88% | growth inhibition [2] 1.6% | viability increase [3] -0.18% | viability [4] 99% | viability [5] 93.3% | RAM network inhibition [6] 7.48%

COc1ccc(-n2c(SCC(=O)N3CCCC3)nc3c([nH]c4ccccc43)c2=O)cc1
inactive: growth inhibition [1] -20.2% | growth inhibition [2] -19.5% | viability increase [3] -3.04% | viability [4] 105% | viability [5] 93.7% | RAM network inhibition [6] 1.9%

CCOC(=O)C1CCN(S(=O)(=O)C(F)(F)c2nc3ccccc3s2)CC1
inactive: growth inhibition [1] -10.6% | growth inhibition [2] -6.5% | viability increase [3] -2.27% | viability [4] 82.2% | viability [5] 87.5% | RAM network inhibition [6] 5.28%

O=C(NC(C(=O)c1ccccc1)N1CCOCC1)c1ccccc1 (stereo unspecified)
inactive: growth inhibition [1] -2.93% | growth inhibition [2] 13.8% | viability increase [3] -2.37% | viability [4] 99.3% | viability [5] 101% | inhibition [7] 1.61% | RAM network inhibition [6] 1.98%

CCn1c(=O)c2cc(C(=O)Nc3cc(C)on3)sc2c2ccccc21
inactive: growth inhibition [1] -16.6% | growth inhibition [2] -25.2% | viability increase [3] -6.36% | viability [4] 92.1% | viability [5] 71.5% | RAM network inhibition [6] 4.19%

CC1CCCCN1S(=O)(=O)c1cccc2cccnc12 (stereo unspecified)
inactive: growth inhibition [1] 6.45% | growth inhibition [2] 16.5% | viability increase [3] -3.21% | viability [4] 96.8% | viability [5] 83.7% | inhibition [7] 0.47% | RAM network inhibition [6] 3.59%

CC(=O)N1CCN(CCN=CC2=C(O)CC(c3cccs3)CC2=O)CC1 (stereo unspecified)
inactive: growth inhibition [1] -6.7% | growth inhibition [2] -2.31% | viability increase [3] -0.76% | viability [4] 93.1% | viability [5] 103% | inhibition [7] -0.455% | RAM network inhibition [6] -0.41%

COc1ccc(N2CCN(C(=O)c3cc4c(-c5ccc(Cl)cc5)nn(C)c4s3)CC2)cc1
inactive: growth inhibition [1] 2.67% | growth inhibition [2] -4.22% | viability increase [3] -3.45% | viability [4] 78.6% | viability [5] 71.4% | RAM network inhibition [6] 3.98%

CC1Cc2ccccc2C(=O)N1 (stereo unspecified)
inactive: growth inhibition [1] 0.58% | growth inhibition [2] 11.4% | viability increase [3] 0.15% | viability [4] 106% | viability [5] 99% | inhibition [7] 0.36% | RAM network inhibition [6] 3.5%

Cn1c(=NC(=O)c2ccco2)sc2cccc(F)c21
inactive: growth inhibition [1] -12.6% | growth inhibition [2] -1.11% | viability increase [3] -7.04% | viability [4] 80.9% | viability [5] 78.4% | inhibition [7] 2.1% | RAM network inhibition [6] 6.79%

N#Cc1c(-c2ccco2)c2c([nH]c1=S)CCCC2
inactive: growth inhibition [1] 6.88% | growth inhibition [2] -0.73% | viability increase [3] -3.4% | viability [4] 105% | viability [5] 93.8% | inhibition [7] 1.57% | RAM network inhibition [6] 1.82%
